Among the data in the RNAGym collection of RNA variant scans (doi:10.1126/science.aae0568) are yeast fitness values, retold here.

The labels stand for the following.
B1: tRNA (parent)
chain: GUUCCGUUGGCGUAAUGGUAACGCGUCUCCCUCCUAAGGAGAAGACUGCGGGUUCGAGUCCCGUACGGAACG

Fewer inactive variants are shown than the library holds. A value given as a limit tells only on which side of the number the result lay.

Variants of B1 are the subject of this data set. Description: yeast fitness relative to wild type (ratio to wild type); higher = fitter; tRNA-Arg(CCU), competitive growth, 37 C, YPD. The method in brief:
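Variants of the tRNA-Arg(CCU) gene, chemically synthesised with a 3% per-site mutation rate at 69 sites, were placed at the native genomic locus in Saccharomyces cerevisiae. The pooled strains were competed in YPD at 37°C for 24 hours in six parallel replicates. Gene amplicons from the start population and from each end population were read by 100-nucleotide paired-end sequencing. Darwinian fitness relative to wild type came from changes in genotype frequencies; genotypes needed ≥ 100 starting reads, and estimates < 0.5 were set to 0.5.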
As for C4A A14U C34G C55U A65C, the yeast fitness was at most 0.5.
Consider C4A C22U U54A, for which the yeast fitness turned out to be 0.685.
The figure for U3G G44A G67C is at most 0.5.
Regarding C4A U16A C30G C31U, the yeast fitness was at most 0.5.
The figure for U3G C5G G10A C30G C31G C49A C60U G67A is at most 0.5.
The figure for C4A C5U C34U U64G is 0.576; for U3G U8A C24A G56C it is at most 0.5; for C4A G23A A40C it is at most 0.5.
Take C4A G41A A42C G50C A70G: the yeast fitness was at most 0.5.
With U3G C55U, the yeast fitness amounted to 0.784.
The figure for U3G C30G A70C is 0.628; for C4A G23A U28A it is at most 0.5; for C4A U28G it is 0.681.
As for C4A U7A U8A C60A, the yeast fitness was at most 0.5.
As for C4A G18C A43C C62G A65C C66A, the figure is at most 0.5.
Take U3G C24A C30U: the yeast fitness was at most 0.5.
As for C4A A36G C55A C61U, the figure is at most 0.5; as for C4A C22G C55G G63C, at most 0.5.
As for U3G C11U G67A, the yeast fitness is 0.564.
The figure for C4A C61A G67A is at most 0.5; for C4A C46U G68A it is 0.887; for C4G A15G G17C C34A it is 0.598.
For the variant C4A U16C C33U A42G, the yeast fitness is at most 0.5.
The figure for C4A G17U C46A is 0.645; for C4A C55G C61U it is at most 0.5; for C4A C31G C46U it is 0.677.
Consider C4A C31U G44A A45U, for which the yeast fitness came to 0.574.
The figure for C4A C5U C22U C34A C62G is at most 0.5.
The figure for C4A C34G A70G is at most 0.5.
As for U3G G41C G51C A57G, the figure is at most 0.5.
Regarding C4A A15G C31G G50A, the yeast fitness was at most 0.5.
The figure for U3G A45G A69U is 0.763.
The figure for C4A C24U U47G is at most 0.5; for C4A C5U C22U C34A C62U A70U it is at most 0.5.
Turning to C4A U26A A36C C49G, the yeast fitness amounted to 0.583.
The figure for C4A C11U A21U G23A is at most 0.5; for C4A G18C C33U U59A it is at most 0.5; for C4A A21U it is 0.676.
The figure for C4A C24G U32C C62U A69C is at most 0.5.
As for U3G A37U G63A C66U, the yeast fitness is at most 0.5.
As for C4A G17A C27G G63A, the figure is at most 0.5.
As for U3G A14G, the figure is 0.907; as for C4A A70U, 0.879; as for C4A A70G, 0.93.
For the variant U3G A21C G67U, the yeast fitness is at most 0.5.
As for C4A C29U G67A A70U, the figure is at most 0.5; as for C4A A15G C27U, 0.664.
As for C4A C24U C46U C55A C66U, the figure is at most 0.5.
In the case of C4A G12C U19C C24G A43U C61A, the yeast fitness was found to be 0.502.
The figure for C4A G6A G67U is at most 0.5; for U3G U7C G18A C30G G41U C49G it is at most 0.5; for C4A C11A U13C A70U it is at most 0.5.
U3C U59A C61G: the yeast fitness turned out to be 0.587.
The figure for C4A C22U C24A C29A A36C is 0.518; for U3G U8A C31A G52A it is at most 0.5; for U3G U32C it is 0.86.
As to U3G A20C A21G C61A, the yeast fitness was at most 0.5.
The figure for U3G C11U A40C A45C U47C A57C C62U is at most 0.5; for C4A G9C C30A G39A C61G it is at most 0.5; for C4A U35C G44C it is at most 0.5.
The figure for U3G U13C A14U C61G C62U is at most 0.5; for U3G G63A it is 0.849.
As for U3G A43U C62U, the figure is 0.727.
In the case of C4A A15G C22U A36U C60A, the yeast fitness is at most 0.5.
Regarding U3C U16C C30G C31G A37U, the yeast fitness turned out to be 0.718.
The figure for C4A A14U C34G A65U is at most 0.5; for C4A G17A G51C it is at most 0.5.
The figure for U3C U19A A57G is 0.624; for C4A A14G G17A C60G it is at most 0.5.
As to C4A C5U C34U U64G A69U, the yeast fitness was at most 0.5.
Take U3G U28A C33U A36G C66A: the yeast fitness was at most 0.5.
Consider U3G C5G A20C C61U, for which the yeast fitness is at most 0.5.
With U3C U19A C22U G63A, the yeast fitness is at most 0.5.
As for U3C U16A, the yeast fitness worked out at 0.936.
The figure for C4A C46U C55U is at most 0.5; for C4A G39C G44C G52C it is 0.685.
As for U3G C5A C34A, the figure is at most 0.5; as for C4G A14G C30G G63C, at most 0.5; as for C4A A40C, 0.812.
As for C4A A40U, the figure is 0.94; as for C4A U26A A45U, 0.656.
For U3G C31U C49U, the yeast fitness is 0.681.
The figure for C4A G9A U13G C22U C61A A70C is at most 0.5.
